Assay results of several laboratories.
Values after ≈ are worked out from the molar mass of the structure shown.

COC(=O)c1cc(-c2cccc(NC(=O)Nc3ccc(Cl)c(C(F)(F)F)c3)c2)on1 — MIC (Mycobacteroides abscessus; microbial growth, broth dilution; ATCC19977; 48 h): > 64 µg/mL
C[n+]1ccc(/C=C2\Sc3ccccc3N2CCCN2CCCCC2)c2ccccc21.[I-] — MIC (Pseudomonas aeruginosa; microbial growth, broth dilution; ATCCBAA2108; drug-resistant strain): 64 µg/mL
CC[C@H](C)[C@H]1C(=O)N2CCC[C@H]2C(=O)O[C@H](C(C)(C)C)C[C@@H](C)C[C@H](O)[C@H](C)C2=N[C@@H](CCC(=O)N[C@@H](Cc3ccc(OC)cc3)C(=O)N(C)[C@@H](C)C(=O)N1C)CS2 — IC50 (Zika virus; viral replication; Huh7.5; 24 h): 0.015 µM
CCCCCOc1ccc(-c2cc(-c3ccc(C(=O)N[C@H]4C[C@@H](O)[C@@H](O)NC(=O)[C@@H]5[C@@H](O)[C@@H](C)CN5C(=O)[C@H]([C@H](O)CC(N)=O)NC(=O)[C@H]([C@H](O)[C@@H](O)c5ccc(O)c(OS(=O)(=O)O)c5)NC(=O)[C@@H]5C[C@@H](O)CN5C(=O)[C@H]([C@@H](C)O)NC4=O)cc3)no2)cc1 — inhibition (Kluyveromyces marxianus; biofilm formation; 1 µg/mL): 53%
CC1CCN(CCCN2/C(=C/c3cc[n+](C)c4ccccc34)Sc3ccccc32)CC1.[I-] — MIC (Pseudomonas aeruginosa; microbial growth, broth dilution; ATCCBAA2108; drug-resistant strain): 16 µg/mL
[2H]C([2H])(c1cc(F)c(F)cc1F)n1c(=O)n(Cc2ncn(C)n2)c(=O)[nH]/c1=N\c1cc2cn(C)nc2cc1Cl — EC50 (Alphacoronavirus 1; viral replication, inhibitor, qPCR; CRFK): ~50 µM
COC(=O)c1cc(-c2cccc(NC(=O)Nc3ccc(F)c(F)c3)c2)on1 — MIC (Mycobacteroides abscessus; microbial growth, broth dilution; ATCC19977; 48 h): > 64 µg/mL
O=C(N[C@H](CO)[C@H](O)c1ccc([N+](=O)[O-])cc1)C(Cl)Cl — MIC (Bacillus; microbial growth, broth dilution; ATCC27859; 18 h): 0.98 µg/mL (≈ 3.03 µM)
CCOC(=O)c1cc(-c2cccc(NC(=O)Nc3ccc(Cl)c(Cl)c3)c2)on1 — MIC (Mycobacteroides abscessus; microbial growth, broth dilution; ATCC19977; 48 h): > 64 µg/mL
O=C(N[C@H](CO)[C@H](O)c1ccc([N+](=O)[O-])cc1)C(Cl)Cl — MIC (Bacillus; microbial growth, broth dilution; ATCC27859): 0.98 µg/mL (≈ 3.03 µM)
